From paper PMC7453566 (ACS Central Science, 2020)
Counter-ions that a name gives are not always drawn.

Tests used:
[1] = tested on: citrate concentration in INS-1 cells; test: Citrate quantification with Citron1 in INS-1 cells treated with glucose or BTC; type: cell-based, rat
Method in brief: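 INS-1 cells express the direct-response citrate biosensor in the cytosol or in mitochondria and are imaged in Krebs-Ringer buffer, with 20 mM glucose then 2 mM test compound, or test compound without glucose. Concentrations are read from in situ titration curves in digitonin-permeabilized cells (cytosol n = 62, mitochondria n = 34 cells). Each value is the average of triplicates; s.e.m. is given.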

[2] = tested on: citrate concentration in HeLa cells; test: Imaging of glucose- or drug-induced citrate concentration changes in HeLa cells; type: cell-based
CF98 = type: binding; conditions: read-out: Kd (CF98)
Citron1 = type: cell-based, HeLa; conditions: read-out: in situ Kd (Citron1); n = 128
Method in brief: (§1)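 HeLa cells (ATCC CCL-2) express the biosensor from a CMV promoter, untargeted (cytoplasmic/nuclear). Cells are imaged, permeabilized with digitonin, then titrated stepwise with citrate (0.1 to ∼20 mM) in the imaging buffer, allowing at least 250 s per step. The mean response versus citrate gives the in situ calibration curve, from 128 cells or 26 cells; s.e.m. is given.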

Citroff1 = type: cell-based, HeLa; conditions: read-out: in situ Kd (Citroff1); n = 26
Method in brief: as §1

[3] = tested on: citrate concentration in INS-1 cells; conditions: stimulatory glucose; cited from earlier work

In the case of `O=C(O)c1cccc(C(=O)O)c1C(=O)O` [BTC, 1,2,3-benzenetricarboxylate], the “citrate concentration, following increase” value ([1]; 2 mM BTC after glucose addition) is reported as ~18 mM, the “citrate concentration, pronounced decrease after treatment” value ([1]; 2 mM BTC after glucose addition, from ∼25 mM) is reported as ~10 mM and the “citrate concentration after treatment” value ([1]; 2 mM BTC in the absence of glucose, from ∼3 mM) is reported as “less than 2 mM”.
For `N#C/C(=C\c1cn(-c2ccccc2)c2ccccc12)C(=O)O` [UK-5099, reference compound], the “subsequent change of Citron1 fluorescence” value ([2]; HeLa mitochondria, 25 μM) was “sustained decrease” and the “transient increase of Citron1 fluorescence” value ([2]; HeLa mitochondria, 25 μM, likely DMSO artifact per authors) was 20%.
Compound `O=C(O)CC(O)(CC(=O)O)C(=O)O` [citrate, citrate (2-hydroxypropane-1,2,3-tricarboxylate)] has a Kd (CF98) of ~9 mM, a Kd (Citron1) of 5.7 mM and a Kd (Citroff1) of 0.13 mM.
With `OC[C@H]1OC(O)[C@H](O)[C@@H](O)[C@@H]1O` (stereo partly drawn) [glucose] the “cytosolic citrate concentration change upon glucose addition” value ([2]; HeLa cells starved 0.5–1 h, 20 mM glucose) was “substantially increased”, the “mitochondrial citrate change upon glucose addition” value ([2]; HeLa cells starved 0.5–1 h, mitochondria-localized Citron1) was “initial transient decrease followed by a slower increase” and the “cytosolic and mitochondrial citrate concentration after treatment” value ([1]; 20 mM glucose, Krebs-Ringer buffer) was ~25 mM. For the same compound, the “fold increase in the concentration of citrate” value [3] was ~8 fold.
